The values that follow come from ChEMBL document CHEMBL1671644, “Inhibition of human immunodeficiency virus type 1 infection by the candidate microbicide dapivirine, a nonnucleoside reverse transcriptase inhibitor” (Antimicrob Agents Chemother, 2009).

Assay [1] deals with Human immunodeficiency virus 1. The assay is described as follows: Antiviral activity against HIV-1 subtype B V022811 infected in human MT4 cells assessed as inhibition of viral replication relative to HIV-1 3B. Type of assay: functional. The procedure, abridged:
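Recombinant clinical HIV-1 isolates (200 TCID50/well) were tested in MT-4 cells (3 x 10^4/well) over 3–5 days, with an MTT viability read-out. IC50 was fitted by nonlinear regression. Fold change is the isolate IC50 divided by the HIV-1IIIB IC50, tested in parallel.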

Assay [2] deals with Human immunodeficiency virus 1. Nature of the assay: Antiviral activity against HIV-1 RF infected in human PM1 cells after 7 days by RT assay. Type of assay: functional, organism-based. Conditions: Human immunodeficiency virus 1, RF, PM1, 168 h. The procedure, abridged: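 PM-1 cells (4 x 10^4/well) were infected with HIV-1BaL or HIV-1RF (200 TCID50/ml) and cultured 7 days with drug. Replication was measured as reverse transcriptase in supernatant versus untreated wells. IC50 was obtained by nonlinear regression.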

The test system of assay [3] is Human immunodeficiency virus 1. Nature of the assay: Antiviral activity against HIV-1 subtype B V022812 harboring NNRTI V179I mutant infected in human MT4 cells assessed as inhibition of viral replication relative to HIV-1 3B. Type of assay: functional. The procedure, abridged:
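MT-4 cells (3 x 10^4/well) infected with site-directed mutants or recombinant clinical isolates (200 TCID50/well) with drug, cultured 3 to 5 days. Viability read by MTT colorimetric antivirogram assay. IC50 by nonlinear regression; fold change = IC50 for the test isolate / IC50 for wild-type HIV-1 IIIB tested in parallel (mean or median).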

Assay [4] has as its system Human immunodeficiency virus 1. The assay is described as follows: Antiviral activity against HIV-1 SF162 infected in hu-SCID mouse assessed as protection from viral infection at 225 uM. Conditions: Human immunodeficiency virus 1, SF162 ISOLATE. Type of assay: functional.
The subject of assay [5] is Human immunodeficiency virus 1. Nature of the assay: Antiviral activity against HIV-1 3B infected in human MT4 cells after 3 to 5 days by MTT assay. Conditions: Human immunodeficiency virus 1, 3B, MT4, 72 to 120 h.

Structures are written as SMILES.

Regarding `Cc1cc(C)c(Nc2ccnc(Nc3ccc(C#N)cc3)n2)c(C)c1` [DAPIVIRINE], the “Ratio IC50” value in assay [1] came to 3.1; in assay [3] it was 2. The IC50 in assay [2] was found to be 2.4 nM; in assay [5], 0.9 nM. In addition, the inhibition in vivo at 225 µM in assay [4] was 85.7%.
